Results reported in ChEMBL document CHEMBL1159317, “Flavonoids from Ulex airensis and Ulex europaeus ssp. europaeus” (J Nat Prod, 2002).
Activity calls are given as the source filed them. The rule behind the calls is not given here.

Each compound was assayed on Cladosporium cucumerinum (assay: Antifungal activity against Cladosporium cucumerinum CCMI 206 at 100 ug by bioautographic TLC bioassay).
Assay type: functional, organism-based
Summary of the method: (§1)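 Bioautography on developed TLC plates against the fungus C. cucumerinum strain CCMI 206, obtained from the CCMI culture collection. Procedure followed Homans and Fuchs.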

| Compound | Activity |
| --- | --- |
| COc1cc2c(cc1OC)[C@@H]1Oc3cc4c(cc3[C@@H]1CO2)OCO4 | Active |
| CC1(C)C=Cc2c(ccc(-c3coc4cc(O)cc(O)c4c3=O)c2O)O1 | Active |
| COc1cc2c(cc1C1COc3cc(O)ccc3C1=O)OCO2 (configuration not stated) | Active |
| CC1(C)C=Cc2c(cc3occ(-c4ccc(O)cc4)c(=O)c3c2O)O1 | inactive |
| CC(C)=CCc1cc(-c2coc3cc(O)c(CC=C(C)C)c(O)c3c2=O)ccc1O | inactive |
| CC(C)=CCc1c(O)cc2occ(-c3ccc4c(c3)C=CC(C)(C)O4)c(=O)c2c1O | inactive |
| CC1(C)C=Cc2cc(-c3coc4cc5c(c(O)c4c3=O)CC(C(C)(C)O)O5)ccc2O1 (configuration not stated) | inactive |
| COc1cc(O)c2c(=O)c(-c3ccc(O)c(CC=C(C)C)c3)coc2c1CC=C(C)C | Active |
| CC1(C)C=Cc2cc(-c3coc4cc5oc(C(C)(C)O)cc5c(O)c4c3=O)ccc2O1 | inactive |
| CC1(C)C=Cc2c(cc(O)c3c(=O)cc(-c4ccc(O)cc4)oc23)O1 | inactive |

What follows are compounds tested on Cladosporium cucumerinum (assay: Induction of growth of Cladosporium cucumerinum CCMI 206 at 100 ug by bioautographic TLC bioassay).
Assay type: functional, organism-based
Summary of the method: as §1

| Compound | Activity |
| --- | --- |
| COc1c(O)cc2c(c1OC)OC[C@H]1c3cc4c(cc3O[C@@H]21)OCO4 | Active |
| COc1cc2c(cc1O)[C@@H]1Oc3cc4c(cc3[C@@H]1CO2)OCO4 | Active |
